In brackets after ≈: the same amount, converted by molar mass. Activity calls are given as the source filed them.
Tests used:
MCF7 [1] = assay: Cytotoxicity against human MCF7 cells at 10 ug/ml; assay type: functional, cell-based
How it was run: (§1)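 Human tumour lines were HM02 (gastric adenocarcinoma), HepG2 (hepatocellular carcinoma) and MCF7 (breast adenocarcinoma), run following NCI standards. Read-outs were total growth inhibition (TGI) and LC50, defined as a 50% reduction of the initial cell number, in µg/mL. Single-level testing was done at 10 µg/mL.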

[2] = test system: Aspergillus pseudoglaucus; assay: Antifungal activity against Eurotium repens at 50 ug/disk by agar diffusion assay; assay type: functional, organism-based
Mycotypha microspora = assay: Antifungal activity against Mycotypha microspora at 50 ug/disk by agar diffusion assay; assay type: functional, organism-based
HM02 = assay: Cytotoxicity against human HM02 cells at 10 ug/ml; assay type: functional, cell-based; how it was run: as §1
[Chlorella] fusca = Antialgal activity against 'Chlorella' fusca at 50 ug/disk by agar diffusion assay; assay type: functional, organism-based; conditions: Scenedesmus fuscus
Priestia megaterium = assay: Antibacterial activity against Bacillus megaterium at 50 ug/disk by agar diffusion assay; assay type: functional, organism-based
Microbotryum violaceum = assay: Antifungal activity against Microbotryum violaceum at 50 ug/disk by agar diffusion assay; assay type: functional, organism-based
HepG2 [3] = assay: Cytotoxicity against human HepG2 cells at 10 ug/ml; assay type: functional, cell-based; how it was run: as §1
Escherichia coli = assay: Antibacterial activity against Escherichia coli at 50 ug/disk by agar diffusion assay; assay type: functional, organism-based
P388 = assay: Cytotoxicity against mouse P388 cells; assay type: functional; conditions: read-out: ED50 (the source's name)
Artemia = assay: Toxicity in brine shrimp; assay type: organism-based; conditions: in vivo
[4] = Cytotoxicity against human HM02 cells; assay type: functional; how it was run: as §1
MCF7 [5] = assay: Cytotoxicity against human MCF7 cells; assay type: functional; how it was run: as §1
HepG2 [6] = assay: Cytotoxicity against human HepG2 cells; assay type: functional; how it was run: as §1
[7] = read-out: LC50 (the source's name)

SMILES | Activity (MCF7 [1]) | Activity [2] | Activity (Mycotypha microspora) | Activity (HM02) | Activity ([Chlorella] fusca) | Activity (Priestia megaterium) | Activity (Microbotryum violaceum) | Activity (HepG2 [3]) | Activity (Escherichia coli) | EC50 (P388) [µg/mL] | Activity (Artemia) | GI50 [4] [µg/mL] | TGI [4] [µg/mL] | CC50 [4, 7] [µg/mL] | GI50 (MCF7 [5]) [µg/mL] | TGI (MCF7 [5]) [µg/mL] | CC50 (MCF7 [5]; [7]) [µg/mL] | GI50 (HepG2 [6]) [µg/mL] | TGI (HepG2 [6]) [µg/mL] | CC50 (HepG2 [6]; [7]) [µg/mL]
C=C[C@@]1(C)C=C2C(=O)C(O)=C3[C@](C)(C(=O)O)CC[C@@H]4C[C@]34[C@]2(O)C(=O)C1 | inactive | inactive | inactive | inactive | inactive | inactive | inactive | inactive | inactive |  |  |  |  |  |  |  |  |  |  | 
C=C(C(=O)O)C(CCCCCC)C(=O)O (centres undefined) |  | inactive | inactive |  | inactive | inactive | inactive |  | inactive |  |  |  |  |  |  |  |  |  |  | 
O=C1C(CO)=C[C@H](O)[C@H]2O[C@@H]12 |  | inactive | inactive |  | inactive | inactive | inactive |  | inactive | 0.2 (≈ 1.28 µM) | Toxic | 0.7 (≈ 4.48 µM) | 1 (≈ 6.4 µM) | > 10 | 0.8 (≈ 5.12 µM) | 1.5 (≈ 9.61 µM) | 3.6 (≈ 23.1 µM) | 0.75 (≈ 4.8 µM) | 4.6 (≈ 29.5 µM) | > 10
C=C(C(=O)O)C(CCCCC(C)O)C(=O)OC (centres undefined) |  | inactive | inactive |  | inactive | inactive | inactive |  | inactive |  |  |  |  |  |  |  |  |  |  | 
C[C@@H]1C=C[C@@H]2C[C@H](CO)CC[C@H]2[C@@H]1C(=O)O |  | inactive | inactive |  | inactive | inactive | inactive |  | inactive |  |  |  |  |  |  |  |  |  |  | 

From ChEMBL document CHEMBL1148154, “New secondary metabolites from the marine endophytic fungus Apiospora montagnei” (J Nat Prod, 2004)
